Measurements taken from ChEMBL document CHEMBL1795258, “A diazen-1-ium-1,2-diolated nitric oxide donor ester prodrug of 3-(4-hydroxymethylphenyl)-4-(4-methanesulfonylphenyl)-5H-furan-2-one: synthesis, biological evaluation and nitric oxide release studies” (Bioorg Med Chem Lett, 2011).

Key:
[1] = Prodrug activation in 1.0 x 10^-2 mM of phosphate buffered saline at pH 7.4 assessed as nitric oxide release after 1.5 hrs by Griess reaction in presence of rat serum; settings: pH 7.4, 1.5 h
Method in brief: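 Compound at 1.0 × 10^-2 mM in pH 7.4 phosphate buffer with a little DMSO plus 90 μL rat serum in 2.4 mL, 37 °C for 1.5 h. Nitrite quantified by Griess reaction as % of theoretical 2 mol NO per mol. Mean of n = 3, variation ≤0.5%.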

[2] = biological target: T1, Prostaglandin G/H synthase 1 (Ovis aries, UniProt P05979); experiment: Inhibition of ovine COX1 by enzyme immuno assay
T1 sequence (P05979 whole entry): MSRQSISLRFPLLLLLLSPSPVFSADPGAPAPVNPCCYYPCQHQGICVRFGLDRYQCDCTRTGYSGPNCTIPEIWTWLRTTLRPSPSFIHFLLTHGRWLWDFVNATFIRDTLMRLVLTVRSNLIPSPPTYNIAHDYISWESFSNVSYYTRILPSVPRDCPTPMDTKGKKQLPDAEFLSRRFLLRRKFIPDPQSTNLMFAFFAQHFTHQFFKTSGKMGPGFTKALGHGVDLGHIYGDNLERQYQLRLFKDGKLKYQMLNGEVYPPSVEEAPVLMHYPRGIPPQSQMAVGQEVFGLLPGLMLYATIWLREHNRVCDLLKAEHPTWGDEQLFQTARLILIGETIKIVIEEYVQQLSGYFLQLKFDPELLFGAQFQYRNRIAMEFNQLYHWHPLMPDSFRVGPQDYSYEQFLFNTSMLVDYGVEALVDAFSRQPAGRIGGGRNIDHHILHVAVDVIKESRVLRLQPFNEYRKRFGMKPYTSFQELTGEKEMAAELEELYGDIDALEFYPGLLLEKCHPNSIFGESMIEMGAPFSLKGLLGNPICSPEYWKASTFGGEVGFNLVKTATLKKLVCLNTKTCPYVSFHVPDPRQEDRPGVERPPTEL

Mesenteric artery [3] = experiment: Inhibition of phenylephrine-induced vasoconstriction in Long Evans rat mesenteric arteries assessed as maximum response treated 45 mins before phenylephrine challenge (reference value: 2.13 +/- 0.23 g/mm); type: functional
Method in brief: (§1)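 Second-order mesenteric arteries (<250 in diameter, ~2 mm long) dissected in cold (0–4 °C) HEPES-buffered phosphate saline, pH 7.4. Mounted on isometric wire myograph and pretreated 45 min with test compound (1 μM) or DMSO. Constriction to phenylephrine 10^-7–5 × 10^-5 M then recorded.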

Mesenteric artery [4] = experiment: Inhibition of phenylephrine-induced vasoconstriction in Long Evans rat mesenteric arteries treated 45 mins before phenylephrine challenge; type: functional; method in brief: as §1
Rattus norvegicus = experiment: Antiinflammatory activity in po dosed rat assessed as inhibition of carrageenan-induced foot paw edema after 3 hrs; type: functional
Method in brief: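 Carrageenan-induced rat paw edema; test compound given orally, edema inhibition read at 3 h; potency reported as ED50 in μmol/kg.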

[5] = Prodrug activation in 1.0 x 10^-2 mM of phosphate buffered saline at pH 7.4 assessed as nitric oxide release after 1.5 hrs by Griess reaction; type: physicochemical; settings: buffer, pH 7.4, 1.5 h
Method in brief: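 Compound at 1.0 × 10^-2 mM in pH 7.4 phosphate buffer with a little DMSO, 37 °C for 1.5 h. NO measured as nitrite by Griess reaction, expressed as % of theoretical 2 mol NO per mol. Mean of n = 3, variation ≤0.5%.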

Mesenteric artery [6] = experiment: Inhibition of acetylcholine-induced relaxation in Long Evans rat phenylephrine pre-constricted mesenteric arteries assessed as maximum response (reference value: 0.38 +/- 0.01 g/mm); type: functional
Mesenteric artery [7] = experiment: tissue or blood; settings: Rattus norvegicus, Long Evans

SMILES | Activity [1] | IC50 [2] | Activity (Mesenteric artery [3]) | IC20 (Mesenteric artery [4]) | IC50 (Mesenteric artery [4]) | ED50 (Rattus norvegicus) | Activity [5] | Activity (Mesenteric artery [6]) | IC50 (Mesenteric artery [7])
CC(=O)OCO/N=[N+](/[O-])N1CCC[C@@H]1C(=O)OCc1ccc(C2=C(c3ccc(S(C)(=O)=O)cc3)COC2=O)cc1 | 38.4% | > 100000 nM | 1.17 g/mm | 1370 nM | 1750 nM | 72.2 µmol/kg | 4.2% |  | 
CS(=O)(=O)c1ccc(C2=C(c3ccccc3)C(=O)OC2)cc1 [ROFECOXIB] |  |  | 1.32 g/mm | 950 nM | 1660 nM | 4.8 µmol/kg |  | 0.23 g/mm | 88 nM
[Na+].[O-]/N=[N+](/[O-])N1CCC[C@@H]1CO | 85% |  |  |  |  |  | 84.5% |  | 
CS(=O)(=O)c1ccc(C2=C(c3ccc(CO)cc3)C(=O)OC2)cc1 |  | 33100 nM | 1.51 g/mm | 1010 nM | 1680 nM | 113 µmol/kg |  | 0.3 g/mm | 95 nM
